SMILES strings stand for the structures.

The text below walks through data of ChEMBL document CHEMBL1150337, “Lavendamycin antitumor agents: structure-based design, synthesis, and NAD(P)H:quinone oxidoreductase 1 (NQO1) model validation with molecular docking and biological studies” (J Med Chem, 2008).

The target of assay [1] is NAD(P)H dehydrogenase [quinone] 1 (Homo sapiens) (UniProt P15559). The assay can be described thus: Activity of human recombinant NQO1 assessed as reduction of cytochrome c per mg of protein by spectrophotometric assay. The method, boiled down:
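Cytochrome c reduction followed at 550 nm as initial rates. Mix: cytochrome c 70 µm, NADH 1 mM, recombinant human NQO1 (0.1–3 µg) and lavendamycin analogue 25 µm in 1 mL Tris-HCl 25 mM pH 7.4 with 0.7 mg/mL BSA and 0.1% Tween-20. At least triplicate.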

Assay [2] concerns BE. The assay can be described thus: Cytotoxicity against NQO1 deficient human BE cells after 4 to 5 days by MTT assay. Type of assay: functional, cell-based. The method, boiled down:
(§1)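 Cells in MEM with Earle's salts, 10% FBS, 37 °C, 5% CO2. Seeded at 10000 cells/mL, attached overnight (16 h). Analogue in medium for 2 h, then fresh medium for 4–5 days. MTT (50 µg) added for 4 h, formazan dissolved in DMSO, absorbance read at 560 nm. IC50 (50% of control survival) taken from semilog plots of percent control vs concentration.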

Assay [3] relates to BE-NQ. The assay can be described thus: Cytotoxicity against human BE-NQ cells expressing human NQO1 after 4 to 5 days by MTT assay. Type of assay: functional, cell-based. Summed up: as §1
(In general: Formazan colour is commonly taken as a measure of viable cells.)

For assay [4], the system named is BE-NQ. Put plainly: Selectivity ratio of IC50 for NQO1 deficient human BE cells to IC50 for human BE-NQ cells expressing NQO1. Type of assay: functional. Summed up:
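Ratio of MTT-derived IC50 in NQO1-deficient BE cells to IC50 in NQO1-transfected BE-NQ cells. IC50 was read from semilog plots of percent of control vs concentration.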

NAD(P)H dehydrogenase [quinone] 1 (Homo sapiens), sequence (P15559 whole entry): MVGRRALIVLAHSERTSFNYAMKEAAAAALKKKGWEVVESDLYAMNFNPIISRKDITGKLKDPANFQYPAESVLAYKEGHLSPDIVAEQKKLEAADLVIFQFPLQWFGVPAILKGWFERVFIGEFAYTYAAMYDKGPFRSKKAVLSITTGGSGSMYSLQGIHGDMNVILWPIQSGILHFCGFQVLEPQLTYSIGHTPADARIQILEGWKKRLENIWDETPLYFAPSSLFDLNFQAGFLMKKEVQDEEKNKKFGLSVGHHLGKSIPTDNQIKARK

Broadly, the IC50 is the concentration needed to halve the response being measured. For the molecule `CCC(C)NC(=O)c1cc2c([nH]c3ccccc32)c(-c2ccc3c(n2)C(=O)C(NC(C)=O)=CC3=O)n1` (configuration not stated), the Activity in assay [1] was 4.9 µmol/min/mg. For the same molecule, the IC50 in assay [2] and in assay [3] was over 50 µM throughout.
In the case of `COC(=O)c1cc2c([nH]c3ccccc32)c(-c2ccc3c(n2)C(=O)C(NC(=O)c2ccco2)=CC3=O)n1`, the Activity in assay [1] stood at 7 µmol/min/mg. The “Ratio IC50” value in assay [4] is listed as 1. The IC50 is 49 µM in assay [2] and 47 µM in assay [3].
`CCCCCCCCOC(=O)c1cc2c([nH]c3ccccc32)c(-c2ccc3c(n2)C(=O)C(N)=CC3=O)n1`: the “Ratio IC50” value in assay [4] is 10.
With `N=C1C=C(O)c2ccc(-c3nc(C(N)=O)cc4c3[nH]c3ccccc34)nc2C1=O`, the “Ratio IC50” value in assay [4] was found to be 9.
Regarding `NC1=CC(=O)c2ccc(-c3nc(C(=O)OCCO)cc4c3[nH]c3ccccc34)nc2C1=O`, in assay [1], the Activity is 60 µmol/min/mg. Moreover, in assay [4], the “Ratio IC50” value was found to be 7. Also, the IC50 in assay [2] was 3.3 µM; in assay [3] it was 0.5 µM.
For the molecule `CCCC(=O)NC1=CC(=O)c2ccc(-c3nc(C(=O)OCCC(C)C)cc4c3[nH]c3ccccc34)nc2C1=O`, in assay [1], the Activity is 3.4 µmol/min/mg. For the same molecule, the IC50 in assay [2] and in assay [3] was over 50 µM throughout.
For `CCCCNC(=O)c1cc2c([nH]c3ccccc32)c(-c2ccc3c(n2)C(=O)C(NC(C)=O)=CC3=O)n1`, the Activity in assay [1] was determined as 143 µmol/min/mg. The “Ratio IC50” value in assay [4] was found to be 30. Further, the IC50 was 50 µM in assay [2] and 1.7 µM in assay [3].
Consider `COC(=O)c1[nH]c(-c2ccc3c(n2)C(=O)C(=N)C=C3O)c2nc3ccccc3c-2c1C`, for which the “Ratio IC50” value in assay [4] was determined as 9.
Take `NC1=CC(=O)c2ccc(-c3[nH]c(CO)cc4c5ccccc5nc3-4)nc2C1=O`: the “Ratio IC50” value in assay [4] came out at 11.
